Experiment [1] can be described thus: Antiproliferative activity against human SW1116 cells after 48 hrs by MTT method. The class given is functional, cell-based. The note with it: SW 1116, 48 h. In general terms: Tetrazolium assays rely on reduction of a dye to a coloured formazan, in cell work by metabolically active cells.
The subject of the next experiment is BGC-823. In words: Antiproliferative activity against human BGC823 cells after 48 hrs by MTT method. The class given is functional, cell-based. The following applies: BGC-823, 48 h. In short, it runs like this: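 MTT assay. Cells were seeded at 10⁴ per well and held 24 h at 37 °C with 5% CO₂. […] After 48 h, 5 mg/mL MTT in PBS was added for 4 h. Formazan was dissolved in DMSO and absorbance read at 490 nm.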

The subject of another experiment is HepG2. In words: Antiproliferative activity against human HepG2 cells after 48 hrs by MTT method. The class given is functional, cell-based. The following applies: HepG2, 48 h.
The next experiment concerns HeLa. Briefly: Antiproliferative activity against human HeLa cells after 48 hrs by MTT method. It counts as functional, cell-based.
In experiment [2] the target is Telomerase reverse transcriptase (Homo sapiens, UniProt O14746). Briefly: Inhibition of telomerase in human HepG2 cells after 24 hrs by TRAP-PCR-ELISA assay. It counts as cell-based. In short, it runs like this: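 Cells in serum/penicillin/streptomycin medium (37 °C, 5% CO₂) were seeded at 5×10⁴ per T25 flask and allowed to adhere. After 24 h treatment, cells were lysed in RIPA buffer on ice for 30 min and spun at 12,000 g for 20 min at 4 °C. For the kit-based TRAP-PCR-ELISA, PCR ran 94 °C 120 s, then 35 cycles of 94/50/72 °C. Product was hybridised to a DIG probe, captured via biotin-streptavidin, detected with peroxidase anti-DIG, and read at 490 nm.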
Chain of Telomerase reverse transcriptase (O14746 whole entry): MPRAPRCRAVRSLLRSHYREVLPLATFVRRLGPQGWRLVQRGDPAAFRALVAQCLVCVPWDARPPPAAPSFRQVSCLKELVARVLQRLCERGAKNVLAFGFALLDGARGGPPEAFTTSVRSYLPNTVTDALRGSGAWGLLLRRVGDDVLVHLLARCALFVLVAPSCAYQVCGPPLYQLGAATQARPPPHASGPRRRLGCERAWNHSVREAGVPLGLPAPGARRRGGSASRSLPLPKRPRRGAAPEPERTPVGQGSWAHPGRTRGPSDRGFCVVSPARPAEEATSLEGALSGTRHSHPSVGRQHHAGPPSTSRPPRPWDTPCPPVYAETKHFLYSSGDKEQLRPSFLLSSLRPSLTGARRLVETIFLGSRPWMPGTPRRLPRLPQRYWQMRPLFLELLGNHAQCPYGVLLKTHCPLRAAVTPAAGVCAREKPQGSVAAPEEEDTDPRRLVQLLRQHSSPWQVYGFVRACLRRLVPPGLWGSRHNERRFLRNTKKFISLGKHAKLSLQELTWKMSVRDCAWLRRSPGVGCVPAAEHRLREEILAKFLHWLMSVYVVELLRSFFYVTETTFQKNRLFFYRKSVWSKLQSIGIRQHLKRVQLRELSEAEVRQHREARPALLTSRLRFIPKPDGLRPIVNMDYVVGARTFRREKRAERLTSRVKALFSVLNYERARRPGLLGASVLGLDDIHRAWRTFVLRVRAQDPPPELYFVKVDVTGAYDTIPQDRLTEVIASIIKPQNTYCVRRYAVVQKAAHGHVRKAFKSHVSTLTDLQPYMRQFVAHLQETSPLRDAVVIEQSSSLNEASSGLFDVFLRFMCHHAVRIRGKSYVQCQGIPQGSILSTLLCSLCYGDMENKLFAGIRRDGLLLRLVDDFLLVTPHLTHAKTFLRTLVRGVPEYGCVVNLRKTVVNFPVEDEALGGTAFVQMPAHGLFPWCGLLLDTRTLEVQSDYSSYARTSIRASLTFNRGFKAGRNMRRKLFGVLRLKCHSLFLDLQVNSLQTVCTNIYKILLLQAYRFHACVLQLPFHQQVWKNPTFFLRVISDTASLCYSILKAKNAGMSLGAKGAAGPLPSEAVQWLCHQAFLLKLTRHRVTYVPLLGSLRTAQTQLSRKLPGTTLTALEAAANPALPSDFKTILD

Each structure is given as a SMILES string.

As for `Fc1cccc(F)c1CSc1nnc(-c2cnccn2)s1`, the IC50 is 16.8 µM in experiment [1], 18.6 µM in the experiment on BGC-823, 6.9 µM in the experiment on HepG2 and 29.2 µM in the experiment with HeLa.
For the molecule `Brc1ccc(CSc2nnc(-c3cnccn3)n2-c2ccccc2)cc1`, the IC50 is 7.13 µM in experiment [2]; 6.21 µM in experiment [1]; 19.8 µM in the experiment with BGC-823; 11.4 µM with HepG2; 8.63 µM in the experiment on HeLa.
For `Clc1cccc(CSc2nnc(-c3cnccn3)o2)c1` the same measures were 6.38 µM, 7.88 µM, 15.8 µM, 7.5 µM and 14.6 µM.
Regarding `c1ccc(CSc2nnc(-c3cnccn3)s2)cc1`, the IC50 was 7.88 µM in experiment [1], 21.2 µM in the experiment on BGC-823, 11.3 µM with HepG2 and 34.4 µM in the experiment with HeLa.
As to `O=c1[nH]cc(F)c(=O)[nH]1` [FLUOROURACIL], the IC50 is 2.41 µM in experiment [1], 1.3 µM in the experiment on HepG2 and 3.25 µM in the experiment with HeLa.
For the molecule `Fc1ccc(CSc2nnc(-c3cnccn3)o2)cc1`, the IC50 is 17.1 µM in experiment [2]; 22.7 µM in experiment [1]; over 50 µM in the experiment on BGC-823; 16.5 µM in the experiment on HepG2; 41.6 µM in the experiment with HeLa.
For `Clc1cccc(CSc2nnc(-c3cnccn3)s2)c1` the same measures were 3.12 µM, 12.1 µM, 14.7 µM, 7.03 µM and 29.7 µM.
As for `Clc1ccc(CSc2nnc(-c3cnccn3)o2)cc1`, the IC50 in experiment [1] turned out to be 17.3 µM; in the experiment with BGC-823, 30 µM; in the experiment with HepG2, 11.5 µM; in the experiment on HeLa, 24.6 µM.
For `Fc1cccc(F)c1CSc1nnc(-c2cnccn2)o1` the same measures were 23.8 µM, over 50 µM, 17.1 µM and over 50 µM.
For `c1ccc(CSc2nnc(-c3cnccn3)n2-c2ccccc2)cc1` the same measures were 15.4 µM, over 50 µM, 17.1 µM and 35.6 µM.
For the molecule `Fc1ccc(CSc2nnc(-c3cnccn3)n2-c2ccccc2)cc1`, the IC50 in experiment [2] amounted to 15 µM; in experiment [1] it was 4.12 µM; in the experiment on BGC-823, 27.2 µM; in the experiment with HepG2 it was 10.1 µM; in the experiment on HeLa, 7.3 µM.
For the molecule `Brc1ccc(CSc2nnc(-c3cnccn3)o2)cc1`, the IC50 was 14.4 µM in experiment [1], 25.7 µM in the experiment on BGC-823, 13.2 µM with HepG2 and 21.6 µM in the experiment with HeLa.
On the same counts, the results for `Clc1ccccc1CSc1nnc(-c2cnccn2)n1-c1ccccc1` are 18.1 µM, 34.7 µM, 18.8 µM and over 50 µM.
Turning to `Brc1cccc(CSc2nnc(-c3cnccn3)o2)c1`, the IC50 in experiment [2] amounted to 3.59 µM; in experiment [1] it was 5.06 µM; with BGC-823, 11.5 µM; in the experiment on HepG2, 5.79 µM; in the experiment with HeLa, 30.3 µM.
On to `Clc1ccccc1CSc1nnc(-c2cnccn2)o1`, for which the IC50 in experiment [1] amounted to 15.1 µM; in the experiment on BGC-823, 27.7 µM; in the experiment with HepG2, 12.3 µM; in the experiment with HeLa, 23 µM.
As to `Fc1ccc(CSc2nnc(-c3cnccn3)n2-c2ccccc2)c(F)c1`, the IC50 in experiment [1] was 4.65 µM; with BGC-823 it was 17.8 µM; with HepG2 it was 10.4 µM; with HeLa, 12.5 µM.
On the same counts, the results for `c1ccc(CSc2nnc(-c3cnccn3)o2)cc1` are 34 µM, 25 µM, 11.2 µM and 21.1 µM.
`CN[C@@H]1C[C@H]2O[C@@](C)([C@@H]1OC)n1c3ccccc3c3c4c(c5c6ccccc6n2c5c31)C(=O)NC4` [STAUROSPORINE] showed an IC50 in the experiment with BGC-823 of 6.83 µM.
For the molecule `Clc1ccccc1CSc1nnc(-c2cnccn2)s1`, the IC50 was 7.53 µM in experiment [1], 20.3 µM in the experiment on BGC-823, 10.8 µM with HepG2 and 28.9 µM in the experiment with HeLa.
Take `Fc1ccc(CSc2nnc(-c3cnccn3)s2)cc1`: the IC50 in experiment [2] is 12.1 µM; in experiment [1], 17.1 µM; in the experiment with BGC-823, 29.3 µM; in the experiment with HepG2, 10.1 µM; with HeLa it was over 50 µM.
For `Clc1ccc(CSc2nnc(-c3cnccn3)n2-c2ccccc2)cc1` the same measures were 13.4 µM, 12.5 µM, 27.7 µM, 15.3 µM and over 50 µM.
`Fc1ccccc1CSc1nnc(-c2cnccn2)n1-c1ccccc1`: the IC50 in experiment [2] was 17.6 µM; in experiment [1], 18.8 µM; in the experiment on BGC-823 it was over 50 µM; with HepG2, 19.3 µM; in the experiment with HeLa it was 44.1 µM.
Consider `Fc1ccc(CSc2nnc(-c3cnccn3)o2)c(F)c1`, for which the IC50 in experiment [1] is 19.3 µM; in the experiment on BGC-823 it was 33 µM; in the experiment on HepG2, 14.4 µM; in the experiment on HeLa, 26.7 µM.
`Fc1ccccc1CSc1nnc(-c2cnccn2)o1`: the IC50 in experiment [1] was 16.8 µM; in the experiment with BGC-823, 18.2 µM; in the experiment on HepG2 it was 12.5 µM; in the experiment on HeLa it was 25.3 µM.
Turning to `Fc1cccc(F)c1CSc1nnc(-c2cnccn2)n1-c1ccccc1`, the IC50 in experiment [2] was 24.2 µM; in experiment [1] it was 24.1 µM; in the experiment on BGC-823, over 50 µM; in the experiment with HepG2, 22.6 µM; in the experiment on HeLa, over 50 µM.
Consider `Brc1ccccc1CSc1nnc(-c2cnccn2)s1`, for which the IC50 in experiment [2] was 3.97 µM; in experiment [1], 6.95 µM; in the experiment with BGC-823, 18.9 µM; in the experiment on HepG2 it was 9.81 µM; in the experiment on HeLa, 21.3 µM.
Turning to `Brc1ccccc1CSc1nnc(-c2cnccn2)n1-c1ccccc1`, the half-maximal inhibitory concentration (IC50) in experiment [1] was 19.4 µM; in the experiment with BGC-823 it was 36.2 µM; in the experiment on HepG2, 11.6 µM; with HeLa, over 50 µM.
As to `Brc1cccc(CSc2nnc(-c3cnccn3)s2)c1`, the IC50 in experiment [2] amounted to 1.54 µM; in experiment [1], 5.26 µM; with BGC-823, 16.7 µM; with HepG2 it was 1.79 µM; in the experiment with HeLa, 5.43 µM.
For `Clc1ccc(CSc2nnc(-c3cnccn3)s2)cc1` the same measures were 7.88 µM, 4.77 µM, 13.4 µM, 6.23 µM and 18.9 µM.
For `Brc1ccccc1CSc1nnc(-c2cnccn2)o1` the same measures were 3.55 µM, 2.46 µM, 17.6 µM, 4.22 µM and 8.89 µM.
Take `Fc1ccccc1CSc1nnc(-c2cnccn2)s1`: the IC50 worked out at 6.77 µM in experiment [1], 18.4 µM in the experiment with BGC-823, 9.52 µM in the experiment on HepG2 and 32.7 µM in the experiment on HeLa.
For `Brc1cccc(CSc2nnc(-c3cnccn3)n2-c2ccccc2)c1` the same measures were 5.03 µM, 18.3 µM, 10.6 µM and 9.58 µM.
On the same counts, the results for `Clc1cccc(CSc2nnc(-c3cnccn3)n2-c2ccccc2)c1` are 6.61 µM, 20.3 µM, 19.6 µM and 13.5 µM.
`Fc1ccc(CSc2nnc(-c3cnccn3)s2)c(F)c1`: the half-maximal inhibitory concentration (IC50) in experiment [1] was 5.18 µM; in the experiment with BGC-823, 14.5 µM; in the experiment on HepG2, 9.63 µM; in the experiment on HeLa it was 20.9 µM.

A word on the IC50: it is the concentration at which inhibition is half-maximal.

The values above are taken from ChEMBL document CHEMBL2157889, “Design, synthesis and biological evaluation of heterocyclic azoles derivatives containing pyrazine moiety as potential telomerase inhibitors” (Bioorg Med Chem, 2012).
